This assay has as its target Neuraminidase (Influenza A virus, UniProt B4URF0). Kind of assay: Inhibition of Influenza A virus type A H3N2 neuraminidase. The method, boiled down: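 NA was taken from influenza A virus strains Yuefang 72-243 A and Jifang 90-15 A and prepared by the Laver method. The enzyme in 33 mmol/L MES (pH 3.5) was mixed with 4 mmol/L CaCl₂ and 20 µmol/L MUNANA (added solutions) and incubated for 10 min at 37 °C. The reaction was stopped with 14 mmol/L NaOH in 83% ethanol. Fluorescence was read at 360/450 nm with substrate blanks subtracted. IC50 came from percent inhibition versus concentration, with each point run in duplicate.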

The structures appear in SMILES notation. Where a SMILES comes first, the peptide text is derived from it. [ ]: non-standard residue; d: D form. The star is where a group is joined. Hyp = O=C(O)[C@@H]1C[C@@H](O)CN1; Boc = CC(C)(C)OC(=O)*; NHOH = ON*

Chain of Neuraminidase (B4URF0 whole entry): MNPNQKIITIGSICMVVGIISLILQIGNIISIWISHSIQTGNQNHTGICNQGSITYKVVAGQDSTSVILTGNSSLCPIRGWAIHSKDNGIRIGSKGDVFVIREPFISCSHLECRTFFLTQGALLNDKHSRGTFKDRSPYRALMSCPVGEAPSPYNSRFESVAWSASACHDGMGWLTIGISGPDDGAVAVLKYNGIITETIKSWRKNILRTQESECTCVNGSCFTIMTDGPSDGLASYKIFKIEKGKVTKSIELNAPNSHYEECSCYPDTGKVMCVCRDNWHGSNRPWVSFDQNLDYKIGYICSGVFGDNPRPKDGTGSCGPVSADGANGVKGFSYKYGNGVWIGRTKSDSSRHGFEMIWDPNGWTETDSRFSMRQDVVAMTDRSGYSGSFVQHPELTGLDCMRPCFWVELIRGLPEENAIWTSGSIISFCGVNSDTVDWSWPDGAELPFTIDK

Regarding `CC(C)(C)OC(=O)N[C@@H](Cc1ccccc1)C(=O)N1C[C@H](O)C[C@H]1C(=O)NO` (Boc-Phe-[Hyp]-{NHOH}), the IC50 (as a rule, the concentration at which inhibition is half-maximal) runs as follows: (read-out: IC50) 4.27 µM; (read-out: Log IC50 (converted)) 11 µM.

Take `CC[C@H](C)[C@H](NC(=O)OC(C)(C)C)C(=O)N1C[C@H](O)C[C@H]1C(=O)NO` (Boc-Ile-[Hyp]-{NHOH}): the IC50 (read-out: IC50) came out at 2.15 µM and the IC50 (read-out: Log IC50 (converted)) was 6.03 µM.

As for `COC(=O)[C@@H]1C[C@@H](N)CN1C(=O)[C@@H](N)CC(C)C`, the IC50 is 48 µM (read-out: IC50) and 191 µM (read-out: Log IC50 (converted)).

As to `C[C@H](NC(=O)OC(C)(C)C)C(=O)N1C[C@@H](N)C[C@H]1C(=O)O`, the IC50 reads like this: (read-out: IC50) 15.8 µM; (read-out: Log IC50 (converted)) 53.7 µM.

`N[C@H]1C[C@@H](C(=O)NO)N(C(=O)Cc2ccccc2Nc2c(Cl)cccc2Cl)C1`: the concentration for half-maximal inhibition (IC50) by setting is: (read-out: IC50) 3.57 µM; (read-out: Log IC50 (converted)) 8.51 µM.

In the case of `CC[C@H](C)[C@H](NC(=O)OC(C)(C)C)C(=O)N1C[C@@H](N)C[C@H]1C(=O)NO`, the IC50 runs as follows: (read-out: IC50) 2.1 µM; (read-out: Log IC50 (converted)) 5.89 µM.

With `COC(=O)[C@@H]1C[C@@H](O)CN1C(=O)[C@H](C)NC(=O)OC(C)(C)C` (Boc-Ala-[Hyp]-OMe), the half-inhibitory concentration (IC50) is, setting by setting: (read-out: IC50) 90.8 µM; (read-out: Log IC50 (converted)) 288 µM.

With `CC(C)C[C@H](NC(=O)OC(C)(C)C)C(=O)N1C[C@H](O)C[C@H]1C(=O)NO` (Boc-Leu-[Hyp]-{NHOH}), the IC50 runs as follows: (read-out: IC50) 3.87 µM; (read-out: Log IC50 (converted)) 11 µM.

As to `CC(C)(C)OC(=O)N[C@@H](Cc1ccccc1)C(=O)N1C[C@H](O)C[C@H]1C(=O)O` (Boc-Phe-[Hyp]-OH), the half-inhibitory concentration (IC50) (read-out: IC50) came to 2.85 µM and the IC50 (read-out: Log IC50 (converted)) was 7.59 µM.

As for `N[C@H]1C[C@@H](C(=O)O)N(C(=O)Cc2ccccc2Nc2c(Cl)cccc2Cl)C1`, the IC50 (read-out: IC50) is 16.2 µM and the half-maximal inhibitory concentration (IC50) (read-out: Log IC50 (converted)) is 39.8 µM.

Take `O=C(O)[C@@H]1C[C@@H](O)CN1C(=O)Cc1ccccc1Nc1c(Cl)cccc1Cl`: the IC50 is 19.8 µM (read-out: IC50) and 49 µM (read-out: Log IC50 (converted)).

For the compound `CC(C)(C)OC(=O)N[C@@H](Cc1ccccc1)C(=O)N1C[C@@H](N)C[C@H]1C(=O)O`, the IC50 was 2.4 µM (read-out: IC50) and 6.46 µM (read-out: Log IC50 (converted)).

For the compound `CC(C)C[C@H](NC(=O)OC(C)(C)C)C(=O)N1C[C@H](O)C[C@H]1C(=O)O` (Boc-Leu-[Hyp]-OH), the IC50 is 11.5 µM (read-out: IC50) and 33.9 µM (read-out: Log IC50 (converted)).

On to `CC(C)(C)OC(=O)N[C@@H](Cc1ccccc1)C(=O)N1C[C@@H](N)C[C@H]1C(=O)NO`, for which the IC50 is, setting by setting: (read-out: IC50) 4.17 µM; (read-out: Log IC50 (converted)) 10.7 µM.

Regarding `CC(C)[C@H](NC(=O)OC(C)(C)C)C(=O)N1C[C@H](O)C[C@H]1C(=O)NO` (Boc-Val-[Hyp]-{NHOH}), the half-inhibitory concentration (IC50) (read-out: IC50) is 6.09 µM and the concentration for half-maximal inhibition (IC50) (read-out: Log IC50 (converted)) was 17.8 µM.

On to `CC(C)C[C@H](NC(=O)OC(C)(C)C)C(=O)N1C[C@@H](N)C[C@H]1C(=O)NO`, for which the IC50 by setting is: (read-out: IC50) 6.13 µM; (read-out: Log IC50 (converted)) 17.4 µM.

Take `CC(C)[C@H](NC(=O)OC(C)(C)C)C(=O)N1C[C@@H](N)C[C@H]1C(=O)O`: the IC50 is 4.29 µM (read-out: IC50) and 13.2 µM (read-out: Log IC50 (converted)).

As for `C[C@H](NC(=O)OC(C)(C)C)C(=O)N1C[C@@H](N)C[C@H]1C(=O)NO`, the IC50 by setting is: (read-out: IC50) 12.6 µM; (read-out: Log IC50 (converted)) 40.7 µM.

Regarding `CC(C)[C@H](NC(=O)OC(C)(C)C)C(=O)N1C[C@H](O)C[C@H]1C(=O)O` (Boc-Val-[Hyp]-OH), the half-maximal inhibitory concentration (IC50) was 4.63 µM (read-out: IC50) and 14.1 µM (read-out: Log IC50 (converted)).

Consider `CSCC[C@H](NC(=O)OC(C)(C)C)C(=O)N1C[C@@H](N)C[C@H]1C(=O)O`, for which the IC50 was 1.56 µM (read-out: IC50) and 4.37 µM (read-out: Log IC50 (converted)).

In the case of `CC(=O)N1C[C@H](O)C[C@@H]1C(=O)O`, the IC50 (read-out: IC50) amounted to 48.7 µM and the half-maximal inhibitory concentration (IC50) (read-out: Log IC50 (converted)) was 282 µM.

For the compound `COC(=O)[C@@H]1C[C@H](N)CN1C(=O)[C@H](C)NC(=O)OC(C)(C)C`, the IC50 was 83.7 µM (read-out: IC50) and 269 µM (read-out: Log IC50 (converted)).

In the case of `CC[C@H](C)[C@H](NC(=O)OC(C)(C)C)C(=O)N1C[C@@H](N)C[C@H]1C(=O)O`, the half-inhibitory concentration (IC50) is, setting by setting: (read-out: IC50) 2.71 µM; (read-out: Log IC50 (converted)) 7.94 µM.

Take `O=C(NO)[C@@H]1C[C@@H](O)CN1C(=O)Cc1ccccc1Nc1c(Cl)cccc1Cl`: the IC50 runs as follows: (read-out: IC50) 8.54 µM; (read-out: Log IC50 (converted)) 20 µM.

The record behind these values is ChEMBL document CHEMBL1147173, “Design, synthesis, inhibitory activity, and SAR studies of pyrrolidine derivatives as neuraminidase inhibitors” (Bioorg Med Chem, 2007).
